{"source": "ChEMBL document CHEMBL1212762", "about": "“In vivo activity of ceftobiprole in murine skin infections due to Staphylococcus aureus and Pseudomonas aeruginosa” (Antimicrob Agents Chemother, 2010)", "key": {"[1]": {"system": "Pseudomonas aeruginosa", "test": "Antimicrobial activity against Pseudomonas aeruginosa OC 4354 infected in immunocompromized SKH1 mouse assessed as log change in bacterial colony forming unit at 25 mg/kg/day, sc", "format": "functional", "details": "route subcutaneous", "summary_of_the_method": "(§1)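 Female SKH1 hairless mice made neutropenic with ip cyclophosphamide (150 mg/kg 5 days and 100 mg/kg 1 day before infection). 0.2 ml s.c. Cytodex bead (0.1% vol/vol) inoculum in BHI: OC 4351 left flank, OC 4354 right flank. Drug s.c. at 1, 3, 25, 27 h postinfection. Killed at 48 h; skin homogenised in saline, plated on TSA 18 h 37°C; Δlog CFU/g versus inoculum. 5 mice/dose, run twice.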"}, "[2]": {"system": "Pseudomonas aeruginosa", "test": "Antimicrobial activity against Pseudomonas aeruginosa OC 4351 infected in immunocompromized SKH1 mouse assessed as log change in bacterial colony forming units at 25 mg/kg/day, sc", "format": "functional", "details": "route subcutaneous", "summary_of_the_method": "as §1"}, "[3]": {"system": "Plasma", "test": "fAUC (0-infinity) in immunocompromized SKH1 mouse plasma at 50 mg/kg, sc", "format": "ADME, organism-based", "design": "dose 50 mg/kg, route subcutaneous", "details": "in vivo", "summary_of_the_method": "(§2)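 Female SKH1 hairless mice, immunocompetent or cyclophosphamide-neutropenic, infected s.c. with MRSA OC 8525 or P. aeruginosa OC 4354 on the Cytodex beads (left flank), sterile beads on the right. Single dose 24 h later: s.c. at the nape, or linezolid 50 mg/kg oral. Plasma and skin (DMSO homogenate) sampled over time, HPLC with diode array.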"}, "[4]": {"system": "Pseudomonas aeruginosa", "test": "Antimicrobial activity against Pseudomonas aeruginosa OC 4351 assessed as inhibition of growth by broth microdilution method", "format": "functional"}, "[5]": {"system": "Pseudomonas aeruginosa", "test": "Antimicrobial activity against Pseudomonas aeruginosa OC 4354 infected in immunocompromized SKH1 mouse assessed as log change in bacterial colony forming unit at 1.6 mg/kg/day, sc", "format": "functional", "details": "route subcutaneous", "summary_of_the_method": "as §1"}, "[6]": {"system": "Pseudomonas aeruginosa", "test": "Antimicrobial activity against Pseudomonas aeruginosa OC 4354 assessed as inhibition of growth by broth microdilution method", "format": "functional"}, "[7]": {"system": "Pseudomonas aeruginosa", "test": "Antimicrobial activity against Pseudomonas aeruginosa OC 4354 infected in immunocompromized SKH1 mouse assessed as log change in bacterial colony forming unit at 100 mg/kg/day, sc", "format": "functional", "details": "route subcutaneous", "summary_of_the_method": "as §1"}, "[8]": {"system": "Pseudomonas aeruginosa", "test": "Antimicrobial activity against Pseudomonas aeruginosa OC 4351 infected in immunocompromized SKH1 mouse assessed as log change in bacterial colony forming unit at 100 mg/kg/day, sc", "format": "functional", "details": "route subcutaneous", "summary_of_the_method": "as §1"}, "[9]": {"test": "Tmax in immunocompromized SKH1 mouse plasma at 50 mg/kg, sc", "format": "ADME, organism-based", "design": "dose 50 mg/kg, route subcutaneous", "summary_of_the_method": "as §2"}, "[10]": {"system": "Pseudomonas aeruginosa", "test": "Antimicrobial activity against Pseudomonas aeruginosa OC 4351 infected in immunocompromized SKH1 mouse assessed as log change in bacterial colony forming unit at 25 mg/kg/day, sc", "format": "functional", "details": "route subcutaneous", "summary_of_the_method": "as §1"}, "[11]": {"system": "Plasma", "test": "fCmax in immunocompromized SKH1 mouse plasma at 50 mg/kg, sc", "format": "ADME, organism-based", "design": "dose 50 mg/kg, route subcutaneous", "details": "in vivo", "summary_of_the_method": "as §2"}, "[12]": {"system": "Pseudomonas aeruginosa", "test": "Antimicrobial activity against Pseudomonas aeruginosa OC 4351 infected in immunocompromized SKH1 mouse assessed as log change in bacterial colony forming unit at 1.6 mg/kg/day, sc", "format": "functional", "details": "route subcutaneous", "summary_of_the_method": "as §1"}, "[13]": {"system": "Pseudomonas aeruginosa", "test": "Antimicrobial activity against Pseudomonas aeruginosa OC 4354 infected in immunocompromized SKH1 mouse assessed as log change in bacterial colony forming unit at 6.2 mg/kg/day, sc", "format": "functional", "details": "route subcutaneous", "summary_of_the_method": "as §1"}, "[14]": {"test": "Protein binding in mouse plasma", "format": "ADME, cell-free", "details": "read-out: PPB (converted)"}, "[15]": {"test": "Tmax in immunocompetent SKH1 mouse plasma at 50 mg/kg, po", "format": "ADME, organism-based", "design": "dose 50 mg/kg, route oral", "summary_of_the_method": "as §2"}, "[16]": {"system": "Staphylococcus aureus", "test": "Antimicrobial activity against methicillin-susceptible Staphylococcus aureus Smith OC 4172 infected immunocompetent SKH1 mouse assessed as lesion volume at 1.6 mg/kg/day, sc measured after 48 hrs postinfection (reference value: 1181 mm3)", "details": "route subcutaneous"}, "[17]": {"system": "Plasma", "test": "fAUC (0-infinity) in immunocompetent SKH1 mouse plasma at 50 mg/kg, po", "format": "ADME, organism-based", "design": "dose 50 mg/kg, route oral", "details": "in vivo", "summary_of_the_method": "as §2"}, "[18]": {"system": "Staphylococcus aureus", "test": "Antimicrobial activity against methicillin-resistant Staphylococcus aureus OC 8525 infected immunocompetent SKH1 mouse assessed as lesion volume at 25 mg/kg/day, sc measured after 48 hrs postinfection (reference value: 1535 mm3)", "details": "route subcutaneous"}, "[19]": {"system": "Staphylococcus aureus", "test": "Antimicrobial activity against methicillin-resistant Staphylococcus aureus OC 8525 infected immunocompetent SKH1 mouse assessed as lesion volume at 6.2 mg/kg/day, sc measured after 48 hrs postinfection (reference value: 1535 mm3)", "details": "route subcutaneous"}, "[20]": {"system": "Plasma", "test": "fCmax in immunocompetent SKH1 mouse plasma at 50 mg/kg, po", "format": "ADME, organism-based", "design": "dose 50 mg/kg, route oral", "details": "in vivo", "summary_of_the_method": "as §2"}, "[21]": {"system": "Staphylococcus aureus", "test": "Antimicrobial activity against methicillin-resistant Staphylococcus aureus OC 8525 infected immunocompetent SKH1 mouse assessed as lesion volume at 100 mg/kg/day, sc measured after 48 hrs postinfection (reference value: 1535 mm3)", "details": "route subcutaneous"}, "[22]": {"test": "Ratio of fAUC to MIC in Staphylococcus aureus OC 4172 infected sc dosed SKH1 mouse", "format": "functional", "summary_of_the_method": "(§3)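 Free-drug plasma AUC, converted from μg·min/ml to μg·h/ml, divided by the MIC of the infecting S. aureus strain.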"}, "[23]": {"test": "Ratio of fAUC to MIC in Staphylococcus aureus OC 8525 infected sc dosed SKH1 mouse", "format": "functional", "summary_of_the_method": "as §3"}, "[24]": {"system": "Staphylococcus aureus", "test": "Antimicrobial activity against methicillin-susceptible Staphylococcus aureus Smith OC 4172 infected immunocompetent SKH1 mouse assessed as lesion volume at 6.2 mg/kg/day, sc measured after 48 hrs postinfection (reference value: 1181 mm3)", "details": "route subcutaneous"}, "[25]": {"test": "Half life in immunocompetent SKH1 mouse plasma at 50 mg/kg, po", "format": "ADME, organism-based", "design": "dose 50 mg/kg, route oral", "summary_of_the_method": "as §2"}, "[26]": {"system": "Staphylococcus aureus", "test": "Antimicrobial activity against methicillin-susceptible Staphylococcus aureus Smith OC 4172 infected immunocompetent SKH1 mouse assessed as lesion volume at 25 mg/kg/day, sc measured after 48 hrs postinfection (reference value: 1181 mm3)", "details": "route subcutaneous"}, "[27]": {"system": "Staphylococcus aureus", "test": "Antimicrobial activity against methicillin-resistant Staphylococcus aureus OC 8525 infected immunocompetent SKH1 mouse assessed as lesion volume at 1.6 mg/kg/day, sc measured after 48 hrs postinfection (reference value: 1535 mm3)", "details": "route subcutaneous"}}}
{"compound": "CO/N=C(\\C(=O)N[C@@H]1C(=O)N2C(C(=O)[O-])=C(C[N+]3(C)CCCC3)CS[C@H]12)c1csc(N)n1", "values": [{"measurement": "deltalog10CFU", "setting": "[1]", "value": 1.7}, {"measurement": "deltalog10CFU", "setting": "[2]", "value": 1.8}, {"measurement": "fAUC", "setting": "[3]", "value": 1790, "unit": "µg·min/mL"}, {"measurement": "MIC", "setting": "[4]", "value": 4, "unit": "µg/mL"}, {"measurement": "deltalog10CFU", "setting": "[5]", "value": 1.7}, {"measurement": "MIC", "setting": "[6]", "value": 32, "unit": "µg/mL"}, {"measurement": "deltalog10CFU", "setting": "[7]", "value": 1.7}, {"measurement": "deltalog10CFU", "setting": "[8]", "value": 1}, {"measurement": "Tmax", "setting": "[9]", "value": 7.5, "unit": "min"}, {"measurement": "deltalog10CFU", "setting": "[10]", "value": 2.1}, {"measurement": "fCmax", "setting": "[11]", "value": 66, "unit": "µg/mL"}, {"measurement": "deltalog10CFU", "setting": "[12]", "value": 2.1}, {"measurement": "deltalog10CFU", "setting": "[13]", "value": 2.9}]}
{"compound": "CC(=O)NC[C@H]1CN(c2ccc(N3CCOCC3)c(F)c2)C(=O)O1", "note": "[LINEZOLID]", "values": [{"measurement": "fraction unbound", "setting": "[14]", "value": 0.68}, {"measurement": "Tmax", "setting": "[15]", "value": 30, "unit": "min"}, {"measurement": "Activity", "setting": "[16]", "value": 1407, "unit": "mm3"}, {"measurement": "fAUC", "setting": "[17]", "value": 1795, "unit": "µg·min/mL"}, {"measurement": "Activity", "setting": "[18]", "value": 932, "unit": "mm3"}, {"measurement": "Activity", "setting": "[19]", "value": 1277, "unit": "mm3"}, {"measurement": "fCmax", "setting": "[20]", "value": 14, "unit": "µg/mL"}, {"measurement": "Activity", "setting": "[21]", "value": 858, "unit": "mm3"}, {"measurement": "fAUC/MIC", "setting": "[22]", "value": 898}, {"measurement": "fAUC/MIC", "setting": "[23]", "value": 449}, {"measurement": "Activity", "setting": "[24]", "value": 1234, "unit": "mm3"}, {"measurement": "half-life", "setting": "[25]", "value": 102, "unit": "min"}, {"measurement": "Activity", "setting": "[26]", "value": 1018, "unit": "mm3"}, {"measurement": "Activity", "setting": "[27]", "value": 1644, "unit": "mm3"}]}
